Test results published in ChEMBL document CHEMBL2046301, “Synthesis and antimycobacterial activity of some phthalimide derivatives” (Bioorg Med Chem, 2012).
≈ marks a conversion by molar mass, not a printed value.

Legend:
[1] = system: Mycobacterium tuberculosis; assay: Antimycobacterial activity against Mycobacterium tuberculosis H37Ra ATCC 25177 by microbroth dilution method; format: functional
Procedure, shortened: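 M. tuberculosis H37Ra (ATCC 25177) colonies suspended in Middlebrook 7H9 broth to 1.0 McFarland, diluted tenfold, mixed 1:1 with twofold compound dilutions (DMSO stocks; final 256 to 1 µg/mL). Growth was checked by Kinyoun acid-fast smear. MIC = lowest concentration giving complete inhibition.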

L929 = assay: Cytotoxicity against mouse L929 cells at 0.1 mM after 24 hrs by MTT assay; format: cell-based; conditions: l929, 24 h, 100 µM
Procedure, shortened: (§1)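 L929 mouse fibroblasts seeded at 3 × 10³ cells/well in 100 µl medium; cell-free medium wells as controls. Exposed to compounds at 10^-4 M for 24 h. Viable cells quantified by MTT with absorbance read at 570 nm. Viability given as percent of absorbance of unexposed cells. Each experiment repeated three times.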

[2] = Cytotoxicity against mouse L929 cells at 0.1 mM assessed as cell viability after 24 hrs by MTT assay; format: cell-based; conditions: read-out: Activity; procedure, shortened: as §1

Structure (SMILES)	MBC [1] [µg/mL]	MIC [1] [µg/mL]	Activity (L929)	viability at 24 h, 100 µM [2] [%]
CC(=O)NS(=O)(=O)c1ccc(N2C(=O)c3ccccc3C2=O)cc1	256 (≈ 743 µM)	256 (≈ 743 µM)	Non-toxic	–
O=C(NS(=O)(=O)c1ccc(N2C(=O)c3ccccc3C2=O)cc1)c1ccccc1	256 (≈ 630 µM)	128 (≈ 315 µM)	Non-toxic	–
O=C1c2ccccc2C(=O)N1c1ccc(S(=O)(=O)Nc2nccs2)cc1	256 (≈ 664 µM)	256 (≈ 664 µM)	Non-toxic	–
CC(=O)NS(=O)(=O)c1ccc(N2C(=O)c3c(F)c(F)c(F)c(F)c3C2=O)cc1	128 (≈ 307 µM)	64 (≈ 154 µM)	Non-toxic	–
O=C(NS(=O)(=O)c1ccc(N2C(=O)c3c(F)c(F)c(F)c(F)c3C2=O)cc1)c1ccccc1	128 (≈ 268 µM)	64 (≈ 134 µM)	Non-toxic	–
O=C1c2c(F)c(F)c(F)c(F)c2C(=O)N1c1ccc(S(=O)(=O)Nc2ncccn2)cc1	64 (≈ 141 µM)	32 (≈ 70.7 µM)	Non-toxic	–
Cc1cc(C)nc(NS(=O)(=O)c2ccc(N3C(=O)c4c(F)c(F)c(F)c(F)c4C3=O)cc2)n1	128 (≈ 266 µM)	32 (≈ 66.6 µM)	Toxic	–
O=C1c2c(F)c(F)c(F)c(F)c2C(=O)N1c1ccc(S(=O)(=O)Nc2nccs2)cc1	64 (≈ 140 µM)	64 (≈ 140 µM)	Non-toxic	–
Cc1cc(NS(=O)(=O)c2ccc(N3C(=O)c4c(F)c(F)c(F)c(F)c4C3=O)cc2)no1	128 (≈ 281 µM)	32 (≈ 70.3 µM)	Toxic	< 50
Cc1ccnc(NS(=O)(=O)c2ccc(N3C(=O)c4c(F)c(F)c(F)c(F)c4C3=O)cc2)n1	256 (≈ 549 µM)	128 (≈ 274 µM)	–	–
COc1ncnc(NS(=O)(=O)c2ccc(N3C(=O)c4c(F)c(F)c(F)c(F)c4C3=O)cc2)c1OC	64 (≈ 125 µM)	32 (≈ 62.5 µM)	Toxic	< 50
NNC(=O)c1ccncc1 [ISONIAZID]	–	< 0.2	–	–
Nc1ccc(S(=O)(=O)NC(=O)c2ccccc2)cc1 [SULFABENZAMIDE]	256 (≈ 926 µM)	32 (≈ 116 µM)	–	–
CC(=O)NS(=O)(=O)c1ccc(N)cc1 [SULFACETAMIDE]	256 (≈ 1190 µM)	64 (≈ 299 µM)	–	–
Nc1ccc(S(=O)(=O)Nc2ncccn2)cc1 [SULFADIAZINE]	128 (≈ 511 µM)	8 (≈ 32 µM)	–	–
COc1ncnc(NS(=O)(=O)c2ccc(N)cc2)c1OC [SULFADOXINE]	256 (≈ 825 µM)	32 (≈ 103 µM)	–	–
Cc1ccnc(NS(=O)(=O)c2ccc(N)cc2)n1 [SULFAMERAZINE]	256 (≈ 969 µM)	32 (≈ 121 µM)	–	–
Cc1cc(C)nc(NS(=O)(=O)c2ccc(N)cc2)n1 [SULFAMETHAZINE]	256 (≈ 920 µM)	32 (≈ 115 µM)	–	–
Cc1cc(NS(=O)(=O)c2ccc(N)cc2)no1 [SULFAMETHOXAZOLE]	256 (≈ 1010 µM)	32 (≈ 126 µM)	–	–
Nc1ccc(S(=O)(=O)Nc2nccs2)cc1 [SULFATHIAZOLE]	16 (≈ 62.7 µM)	4 (≈ 15.7 µM)	–	–
O=C1CCC(N2C(=O)c3ccccc3C2=O)C(=O)N1 (stereo not drawn) [THALIDOMIDE]	256 (≈ 991 µM)	128 (≈ 496 µM)	–	–
